Measurements from ChEMBL document CHEMBL4406821, “Novel dual inhibitors targeting CDK4 and VEGFR2 synergistically suppressed cancer progression and angiogenesis” (Eur J Med Chem, 2019).
Activity calls are given as the source filed them. No cut-off for these calls is given here.

How the values were obtained:
[1] = biological target: Serine/threonine-protein kinase Nek6 (Homo sapiens) (UniProt Q9HC98); assay: Inhibition of recombinant human NEK6 (2 to end residues) at 1 uM using FLAKSFGSPNRAYKK as substrate incubated for 40 mins in presence of [gamma-33P]-ATP by scintillation counting method relative to control
[2] = biological target: Proto-oncogene tyrosine-protein kinase ROS (Homo sapiens) (UniProt P08922); assay: Inhibition of recombinant human ROS (1883 to end residues) at 1 uM using KKKSPGEYVNIEFG as substrate incubated for 40 mins in presence of [gamma-33P]-ATP by scintillation counting method relative to control
[3] = Toxicity in NOD/SCID BALB/c mouse xenografted with human SiHa cells assessed as effect on blood parameter by measuring RDW at 40 mg/kg, po administered once two days for 4 times by hematology analyzer; type: organism-based; settings: in vivo
[4] = biological target: RAC-gamma serine/threonine-protein kinase (Homo sapiens) (UniProt Q9Y243); assay: Inhibition of recombinant human PKBgamma (117 to end residues) at 1 uM using GRPRTSSFAEGKK as substrate incubated for 40 mins in presence of [gamma-33P]-ATP by scintillation counting method relative to control
[5] = biological target: Myosin light chain kinase, smooth muscle (Homo sapiens) (UniProt Q15746); assay: Inhibition of recombinant human MLCK (1425 to 1771 residues) at 1 uM using KKLNRTLSFAEPG as substrate incubated for 40 mins in presence of [gamma-33P]-ATP by scintillation counting method relative to control
[6] = biological target: Serine/threonine-protein kinase VRK2 (Homo sapiens) (UniProt Q86Y07); assay: Inhibition of recombinant human VRK2 (1 to 336 residues) at 1 uM using casein as substrate incubated for 40 mins in presence of [gamma-33P]-ATP by scintillation counting method relative to control
Summary of the method: (§1)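 Tested at a single 1 uM in an outsourced commercial kinase-profiling panel, read as percent inhibition. Each value is the mean of two independent experiments.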

MDA-MB-231 = assay: Inhibition of colony formation in human MDA-MB-231 cells at 20 to 40 nM incubated for 5 days by crystal violet staining based light microscopy; type: functional, cell-based
Summary of the method: (§2)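 4 × 10^3 cells per well were cultured with graded concentrations for 5 days. Cells were then fixed with 20% methanol, stained with 0.5% crystal violet and photographed by light microscopy.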

[7] = biological target: Receptor-interacting serine/threonine-protein kinase 1 (Homo sapiens) (UniProt Q13546); assay: Inhibition of recombinant human RIPK1 (8 to 322 residues) at 1 uM using myelin basic protein as substrate incubated for 40 mins in presence of [gamma-33P]-ATP by scintillation counting method relative to control
[8] = biological target: Death-associated protein kinase 1 (Homo sapiens) (UniProt P53355); assay: Inhibition of recombinant human DAPK1 (1 to 296 residues) at 1 uM using KKLNRTLSFAEPG as substrate incubated for 40 mins in presence of [gamma-33P]-ATP by scintillation counting method relative to control; summary of the method: as §1
[9] = biological target: Platelet-derived growth factor receptor beta (Homo sapiens) (UniProt P09619); assay: Inhibition of recombinant human PDGFRbeta (557 to end residues) at 1 uM using poly(Glu, Tyr) 4:1 as substrate incubated for 40 mins in presence of [gamma-33P]-ATP by scintillation counting method relative to control
[10] = biological target: Dual specificity mitogen-activated protein kinase kinase 4 (Mus musculus) (UniProt P47809); assay: Inhibition of recombinant mouse MKK4 (34 to end residues) at 1 uM using unactive JNK1a1 as substrate incubated for 40 mins in presence of [gamma-33P]-ATP by scintillation counting method relative to control
HeLa [11] = assay: Induction of cell cycle arrest in human HeLa cells assessed as accumulation in G2/M phase at 40 to 80 nM incubated for 36 hrs by propidium iodide staining based flow cytometry; type: functional
Summary of the method: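 Cells were treated with graded concentrations for 36 h, then fixed overnight in 70% ice-cold ethanol at 4°C and resuspended in PBS. Staining used 50 µg/ml PI plus 5 µg/ml RNase at 37°C for 30 min. DNA content was analysed by FACS to give G0/G1, S and G2/M fractions.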

[12] = biological target: cGMP-dependent protein kinase 1 (Homo sapiens) (UniProt Q13976); assay: Inhibition of recombinant human full length PKG1alpha at 1 uM using RRRLSFAEPG as substrate incubated for 40 mins in presence of [gamma-33P]-ATP by scintillation counting method relative to control
[13] = biological target: Wee1-like protein kinase 2 (Homo sapiens) (UniProt P0C1S8); assay: Inhibition of recombinant human full length WEE1B at 1 uM using LSNLYHQGKFLQTFCGSPLYRRR as substrate incubated for 40 mins in presence of [gamma-33P]-ATP by scintillation counting method relative to control
Summary of the method: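 Single-point inhibition at 1 uM measured in a commercial kinase profiling panel (KinaseProfiler); each value is the mean of two independent experiments.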

[14] = biological target: Discoidin domain-containing receptor 2 (Homo sapiens) (UniProt Q16832); assay: Inhibition of recombinant human DDR2 (467 to end residues) at 1 uM using KKSRGDYMTMQIG as substrate incubated for 40 mins in presence of [gamma-33P]-ATP by scintillation counting method relative to control
Summary of the method: (§3)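 Kinase panel profiling at 1 μM performed by Eurofins KinaseProfiler; percent inhibition reported as mean of two independent experiments.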

HeLa [15] = assay: Inhibition of colony formation in human HeLa cells at 40 to 80 nM incubated for 5 days by crystal violet staining based light microscopy; type: functional, cell-based; summary of the method: as §2
[16] = biological target: Epithelial discoidin domain-containing receptor 1 (Homo sapiens) (UniProt Q08345); assay: Inhibition of recombinant human DDR1 (492 to end residues) at 1 uM using KKKSPGEYVNIEFG as substrate incubated for 40 mins in presence of [gamma-33P]-ATP by scintillation counting method relative to control; summary of the method: as §3
[17] = biological target: Tyrosine-protein kinase Lyn (Homo sapiens) (UniProt P07948); assay: Inhibition of recombinant human full length LYN at 1 uM using poly(Glu, Tyr) 4:1 as substrate incubated for 40 mins in presence of [gamma-33P]-ATP by scintillation counting method relative to control
[18] = biological target: Receptor tyrosine-protein kinase erbB-4 (Homo sapiens) (UniProt Q15303); assay: Inhibition of recombinant human ERBB4 (706 to 991 residues) at 1 uM using poly (Glu, Tyr) 4:1 as substrate incubated for 40 mins in presence of [gamma-33P]-ATP by scintillation counting method relative to control; summary of the method: as §1
[19] = biological target: Ribosomal protein S6 kinase alpha-1 (Homo sapiens) (UniProt Q15418); assay: Inhibition of recombinant human full length RSK1 at 1 uM using KKKNRTLSVA as substrate incubated for 40 mins in presence of [gamma-33P]-ATP by scintillation counting method relative to control; summary of the method: as §1
[20] = biological target: Rhodopsin kinase GRK1 (Homo sapiens) (UniProt Q15835); assay: Inhibition of recombinant human full length GRK1 at 1 uM using KKKKERLLDDRHDSGLDSMKDEE as substrate incubated for 40 mins in presence of [gamma-33P]-ATP by scintillation counting method relative to control
Sequence of Rhodopsin kinase GRK1 (Homo sapiens) (Q15835 whole entry): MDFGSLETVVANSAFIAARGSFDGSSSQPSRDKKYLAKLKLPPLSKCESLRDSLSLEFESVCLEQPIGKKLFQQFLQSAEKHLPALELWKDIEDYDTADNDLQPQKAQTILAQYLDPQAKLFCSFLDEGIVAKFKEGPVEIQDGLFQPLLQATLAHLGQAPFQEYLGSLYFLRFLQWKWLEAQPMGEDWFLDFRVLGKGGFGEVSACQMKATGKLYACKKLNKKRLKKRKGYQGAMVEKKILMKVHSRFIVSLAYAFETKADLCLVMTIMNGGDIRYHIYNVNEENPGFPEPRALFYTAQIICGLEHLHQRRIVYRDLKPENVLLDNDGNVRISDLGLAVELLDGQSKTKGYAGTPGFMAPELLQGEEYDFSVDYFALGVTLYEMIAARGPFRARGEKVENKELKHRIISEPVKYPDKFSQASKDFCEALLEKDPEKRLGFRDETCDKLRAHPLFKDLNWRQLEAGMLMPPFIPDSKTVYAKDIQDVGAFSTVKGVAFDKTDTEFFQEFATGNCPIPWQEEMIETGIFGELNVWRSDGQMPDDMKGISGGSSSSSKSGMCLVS

Sequence of RAC-gamma serine/threonine-protein kinase (Homo sapiens) (Q9Y243 whole entry, the tested form may be a part): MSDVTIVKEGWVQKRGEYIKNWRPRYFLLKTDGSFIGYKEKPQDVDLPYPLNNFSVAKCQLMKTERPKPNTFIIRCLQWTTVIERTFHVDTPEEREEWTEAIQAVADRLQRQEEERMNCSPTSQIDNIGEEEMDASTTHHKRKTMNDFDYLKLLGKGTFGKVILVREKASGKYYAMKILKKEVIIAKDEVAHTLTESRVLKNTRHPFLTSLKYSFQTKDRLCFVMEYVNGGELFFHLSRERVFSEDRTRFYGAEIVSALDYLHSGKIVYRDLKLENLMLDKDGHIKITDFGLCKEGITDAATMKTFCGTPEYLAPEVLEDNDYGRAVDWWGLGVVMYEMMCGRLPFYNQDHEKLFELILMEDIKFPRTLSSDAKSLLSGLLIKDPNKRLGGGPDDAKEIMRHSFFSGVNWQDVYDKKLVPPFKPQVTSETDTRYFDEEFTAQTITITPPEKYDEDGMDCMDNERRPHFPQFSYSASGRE
Sequence of Epithelial discoidin domain-containing receptor 1 (Homo sapiens) (Q08345 whole entry, the tested form may be a part): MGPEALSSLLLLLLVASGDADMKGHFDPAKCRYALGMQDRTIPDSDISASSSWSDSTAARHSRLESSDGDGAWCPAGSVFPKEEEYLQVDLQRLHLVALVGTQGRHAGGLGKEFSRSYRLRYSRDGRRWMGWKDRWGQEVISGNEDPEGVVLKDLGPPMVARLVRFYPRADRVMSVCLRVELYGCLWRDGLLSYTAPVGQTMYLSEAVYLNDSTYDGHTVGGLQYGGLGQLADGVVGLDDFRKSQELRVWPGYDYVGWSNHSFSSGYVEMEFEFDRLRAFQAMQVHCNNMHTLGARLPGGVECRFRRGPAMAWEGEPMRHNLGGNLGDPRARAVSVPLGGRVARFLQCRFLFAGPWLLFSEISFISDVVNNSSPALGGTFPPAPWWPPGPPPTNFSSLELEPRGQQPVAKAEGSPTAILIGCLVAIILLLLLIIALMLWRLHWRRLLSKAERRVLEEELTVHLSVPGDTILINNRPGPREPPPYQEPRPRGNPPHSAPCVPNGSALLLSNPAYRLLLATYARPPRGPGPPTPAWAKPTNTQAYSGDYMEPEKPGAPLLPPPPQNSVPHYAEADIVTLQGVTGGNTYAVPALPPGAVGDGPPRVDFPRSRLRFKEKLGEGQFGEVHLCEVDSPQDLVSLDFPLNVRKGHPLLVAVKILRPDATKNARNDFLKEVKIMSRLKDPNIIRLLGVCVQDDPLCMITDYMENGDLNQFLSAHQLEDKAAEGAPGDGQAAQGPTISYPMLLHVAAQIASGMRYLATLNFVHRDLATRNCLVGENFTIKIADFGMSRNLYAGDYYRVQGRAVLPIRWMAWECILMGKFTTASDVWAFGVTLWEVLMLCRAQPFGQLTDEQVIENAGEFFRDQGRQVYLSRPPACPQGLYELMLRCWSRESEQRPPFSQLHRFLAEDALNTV
Sequence of Receptor-interacting serine/threonine-protein kinase 1 (Homo sapiens) (Q13546 whole entry, the tested form may be a part): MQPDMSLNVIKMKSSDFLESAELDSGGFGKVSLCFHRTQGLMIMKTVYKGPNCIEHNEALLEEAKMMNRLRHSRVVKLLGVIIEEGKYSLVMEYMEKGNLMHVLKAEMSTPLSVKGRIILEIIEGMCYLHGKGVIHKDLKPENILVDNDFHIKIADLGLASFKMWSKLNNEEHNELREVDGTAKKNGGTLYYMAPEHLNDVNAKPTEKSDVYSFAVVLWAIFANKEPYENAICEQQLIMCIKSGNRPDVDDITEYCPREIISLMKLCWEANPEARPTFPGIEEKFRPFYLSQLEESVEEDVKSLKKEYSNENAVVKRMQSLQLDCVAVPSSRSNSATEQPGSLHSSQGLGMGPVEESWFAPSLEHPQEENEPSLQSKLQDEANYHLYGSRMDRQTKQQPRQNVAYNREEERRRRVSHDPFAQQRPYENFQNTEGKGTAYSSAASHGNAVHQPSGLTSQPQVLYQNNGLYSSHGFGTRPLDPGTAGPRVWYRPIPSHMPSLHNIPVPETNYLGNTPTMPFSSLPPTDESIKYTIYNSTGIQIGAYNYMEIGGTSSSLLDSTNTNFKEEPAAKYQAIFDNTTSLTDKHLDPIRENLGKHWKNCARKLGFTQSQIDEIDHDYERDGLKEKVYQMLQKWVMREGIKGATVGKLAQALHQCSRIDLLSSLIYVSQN
Sequence of Receptor tyrosine-protein kinase erbB-4 (Homo sapiens) (Q15303 whole entry, the tested form may be a part): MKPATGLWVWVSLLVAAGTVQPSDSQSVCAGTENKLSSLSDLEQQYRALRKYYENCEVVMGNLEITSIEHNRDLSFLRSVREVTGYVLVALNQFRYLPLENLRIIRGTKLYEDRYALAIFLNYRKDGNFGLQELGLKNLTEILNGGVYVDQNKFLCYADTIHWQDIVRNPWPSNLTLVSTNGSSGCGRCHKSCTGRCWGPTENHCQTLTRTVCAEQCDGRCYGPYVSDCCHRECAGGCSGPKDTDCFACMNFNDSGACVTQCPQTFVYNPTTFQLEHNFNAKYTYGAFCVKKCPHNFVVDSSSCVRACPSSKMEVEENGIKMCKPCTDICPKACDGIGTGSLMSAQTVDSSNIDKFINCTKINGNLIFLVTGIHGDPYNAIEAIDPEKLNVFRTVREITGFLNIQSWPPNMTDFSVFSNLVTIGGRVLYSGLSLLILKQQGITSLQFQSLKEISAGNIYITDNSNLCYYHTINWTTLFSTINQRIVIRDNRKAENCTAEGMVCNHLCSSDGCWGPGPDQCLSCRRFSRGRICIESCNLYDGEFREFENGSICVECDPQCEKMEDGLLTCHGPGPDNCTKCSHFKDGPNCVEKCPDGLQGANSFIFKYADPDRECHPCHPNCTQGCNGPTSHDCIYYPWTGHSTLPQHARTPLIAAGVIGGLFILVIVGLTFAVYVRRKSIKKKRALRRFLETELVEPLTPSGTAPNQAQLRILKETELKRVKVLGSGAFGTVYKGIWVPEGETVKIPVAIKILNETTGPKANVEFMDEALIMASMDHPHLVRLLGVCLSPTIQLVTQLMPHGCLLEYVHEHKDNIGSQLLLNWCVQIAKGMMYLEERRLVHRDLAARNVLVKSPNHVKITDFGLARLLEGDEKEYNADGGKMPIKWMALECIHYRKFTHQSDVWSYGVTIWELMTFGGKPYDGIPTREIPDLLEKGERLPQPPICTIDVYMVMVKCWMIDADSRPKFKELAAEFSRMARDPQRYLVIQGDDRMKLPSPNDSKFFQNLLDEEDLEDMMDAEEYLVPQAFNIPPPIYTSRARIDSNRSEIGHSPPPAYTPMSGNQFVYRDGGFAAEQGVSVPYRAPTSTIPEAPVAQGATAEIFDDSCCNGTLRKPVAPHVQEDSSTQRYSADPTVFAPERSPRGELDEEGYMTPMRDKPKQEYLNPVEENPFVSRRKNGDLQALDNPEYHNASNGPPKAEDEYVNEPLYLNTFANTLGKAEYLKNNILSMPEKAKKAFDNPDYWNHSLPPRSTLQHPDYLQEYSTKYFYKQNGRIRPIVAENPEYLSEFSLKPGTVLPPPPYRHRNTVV
Sequence of Serine/threonine-protein kinase Nek6 (Homo sapiens) (Q9HC98 whole entry): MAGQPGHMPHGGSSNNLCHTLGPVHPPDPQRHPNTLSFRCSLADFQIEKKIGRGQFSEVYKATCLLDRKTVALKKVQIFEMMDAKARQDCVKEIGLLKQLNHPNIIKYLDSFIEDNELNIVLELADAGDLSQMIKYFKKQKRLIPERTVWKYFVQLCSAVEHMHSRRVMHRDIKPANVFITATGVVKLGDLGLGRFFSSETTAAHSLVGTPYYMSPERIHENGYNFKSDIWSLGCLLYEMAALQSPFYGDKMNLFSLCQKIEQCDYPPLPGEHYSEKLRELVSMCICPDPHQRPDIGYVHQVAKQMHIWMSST
Sequence of Ribosomal protein S6 kinase alpha-1 (Homo sapiens) (Q15418 whole entry): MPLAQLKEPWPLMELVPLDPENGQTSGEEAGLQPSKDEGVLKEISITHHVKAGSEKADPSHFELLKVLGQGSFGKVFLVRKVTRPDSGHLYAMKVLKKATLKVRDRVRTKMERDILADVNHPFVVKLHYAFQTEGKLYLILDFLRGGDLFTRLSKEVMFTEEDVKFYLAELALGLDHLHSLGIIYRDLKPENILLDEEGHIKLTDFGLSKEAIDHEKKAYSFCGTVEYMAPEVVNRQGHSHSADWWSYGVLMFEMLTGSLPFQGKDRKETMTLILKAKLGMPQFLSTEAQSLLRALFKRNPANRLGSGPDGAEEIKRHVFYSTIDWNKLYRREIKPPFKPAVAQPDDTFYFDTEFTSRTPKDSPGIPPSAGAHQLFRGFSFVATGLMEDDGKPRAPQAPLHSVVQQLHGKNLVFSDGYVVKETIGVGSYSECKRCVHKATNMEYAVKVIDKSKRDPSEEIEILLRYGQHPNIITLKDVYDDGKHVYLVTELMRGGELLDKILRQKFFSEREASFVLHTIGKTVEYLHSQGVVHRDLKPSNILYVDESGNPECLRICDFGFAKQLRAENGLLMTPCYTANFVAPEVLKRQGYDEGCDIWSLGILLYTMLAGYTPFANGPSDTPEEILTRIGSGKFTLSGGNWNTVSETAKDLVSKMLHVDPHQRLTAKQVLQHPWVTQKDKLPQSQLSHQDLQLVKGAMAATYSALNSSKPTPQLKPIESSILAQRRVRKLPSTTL

Cc1ccc(NC(=O)C2(C(=O)Nc3ccc(Nc4ncc(F)c(-c5cc(F)c6nc(C)n(C(C)C)c6c5)n4)cc3)CC2)cc1
inhibition [1]: 2% | inhibition [2]: 58% | Activity [3]: Non-Toxic | inhibition [4]: 64% | inhibition [5]: 21% | inhibition [6]: 0% | inhibition (MDA-MB-231): Active | inhibition [7]: 15% | inhibition [8]: 0% | inhibition [9]: 6% | inhibition [10]: 12% | Activity (HeLa [11]): Active | inhibition [12]: 51% | inhibition [13]: 0% | inhibition [14]: 55% | inhibition (HeLa [15]): Active | inhibition [16]: 73% | inhibition [17]: 58% | inhibition [18]: 0% | inhibition [19]: 0% | inhibition [20]: 8%
